# SENP1 FRET inh: human SENP1 catalytic domain inhibitors, primary screen, biochemical, FRET, uHTS | 0.21% of 360,000 active | Sentrin-specific protease 1 (Homo sapiens), Q9P0U3 | inhibition, % at 10 µM | recombinant SENP1 catalytic domain, CyPet-SUMO1-YPet FRET cleavage;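 active = inhibition at least 30% at 10 µM, raw YFP signal under a set limit, fluorescence ratio 0.5 to 1.5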;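 also: 0% = enzyme with DMSO and 100% = no enzyme wells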
# Target sequence (Q9P0U3 419-644 limits assumed): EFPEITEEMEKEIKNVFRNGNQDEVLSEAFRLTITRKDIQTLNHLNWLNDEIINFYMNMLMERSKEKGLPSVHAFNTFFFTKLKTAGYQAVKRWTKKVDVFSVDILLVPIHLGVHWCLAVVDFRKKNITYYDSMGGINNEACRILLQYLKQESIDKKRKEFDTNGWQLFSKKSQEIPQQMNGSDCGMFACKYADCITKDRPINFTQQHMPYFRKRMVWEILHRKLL
#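 Assay system: hSENP1 catalytic domain, recombinant. Amount: SENP1 enzyme, 20 pM final. Schedule: 50 min reaction, RT, dark. Technique: FRET, CFP and YFP emission. Control set: no-enzyme wells low, DMSO-plus-enzyme wells high control.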
# SENP8 block-1: human SENP8 protease inhibitors, primary screen, biochemical, fluorescence, Nedd8 protein substrate, uHTS; Sentrin-specific protease 8 (Homo sapiens), Q96LD8; recombinant SENP8; inhibition, % at 20 µM; 0.64% of 360,000 active; in the data active = inhibition mostly above about 40%, no sharp cut-off; inactive = mostly below about 27%
# Target sequence (Q96LD8 whole entry, looked up): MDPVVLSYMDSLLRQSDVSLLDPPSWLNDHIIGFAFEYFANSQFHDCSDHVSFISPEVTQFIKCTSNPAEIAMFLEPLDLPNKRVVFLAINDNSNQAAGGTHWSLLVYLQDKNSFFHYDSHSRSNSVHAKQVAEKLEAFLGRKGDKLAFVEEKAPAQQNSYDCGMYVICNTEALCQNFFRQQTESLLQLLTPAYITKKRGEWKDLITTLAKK
# SENP8 block-2: SENP8 protease inhibitors, primary screen, biochemical, luminescence | Sentrin-specific protease 8 (Homo sapiens), Q96LD8 | purified SENP8, Z-RLRGG-aminoluciferin cleavage | inhibition, % at 10 µM | 1.2% of 330,000 active; in the data active = inhibition above about 50%
# Platelet DG rel: inhibitors of platelet dense granule secretion, primary screen, cell-based, MLPCN, human platelets; human platelet-rich plasma, SFLLRN dense granule ATP release, luminescence; inhibition, %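 (compounds screened at 7.5 µM in platelet-rich plasma)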; 0.22% of 300,000 active; AID 1663, 2009;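 active = mean replicate score, as percent of positive control, at or above 50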
# SENP7 block: SENP7 protease inhibitors, primary screen, biochemical, luminescence, uHTS; inhibition, % at 5 µM; Sentrin-specific protease 7 (Homo sapiens), Q9BQF6; AID 434973, 2010; recombinant SENP7, Z-RLRGG-aminoluciferin luminescence, 40 min; 1.5% of 330,000 active;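 active = inhibition above about 50% at the single test dose, limit read from the data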;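 also: plate controls were DMSO with enzyme for no effect and no enzyme buffer wells for full effect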
# SENP6 inh: SENP6 protease inhibitors, primary screen, biochemical, luminescence, uHTS; Recombinant SENP6 catalytic domain, aminoluciferin luminescence; 1.8% of 330,000 active; inhibition, % at 10 µM; Sentrin-specific protease 6 (Homo sapiens), Q9GZR1; AID 2599, 2010;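 active = inhibition above about 50% at the single tested dose, limit read from the data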;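 also: plate controls were DMSO wells with enzyme for no effect and DMSO wells lacking enzyme for full effect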
# SENP8 confirm: SENP8 protease inhibitors, retest, confirmation, biochemical, luminescence, single concentration. 40% of 6,200 active. shares compounds with SENP7 block. AID 488912, 2010. Recombinant SENP8, Z-RLRGG-aminoluciferin luminescence, 60 min. inhibition, % at 12.5 µM;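 active = mean inhibition across replicates above about 50%, limit read from the data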
# SENP6 confirm: SENP6 protease inhibitors, confirmation, biochemical, luminescence, single concentration; inhibition, % at 12.5 µM; recombinant SENP6, Z-RLRGG-aminoluciferin luminescence; 58% of 6,200 active; shares compounds with SENP7 block; AID 488915, 2010
# SENP7 confirm: SENP7 protease inhibitors, retest, confirmation, biochemical, luminescence, single concentration | shares compounds with SENP7 block | inhibition, % at 12.5 µM | AID 488917, 2010 | recombinant SENP7, Z-RLRGG-aminoluciferin luminescence, 40 min | 69% of 6,200 active
# Casp3 select: caspase-3 protease inhibitors, confirmation, selectivity assay for SENP inhibitor project, biochemical, single concentration. shares compounds with SENP7 block. purified caspase-3, Z-DEVD-aminoluciferin luminescence, 60 min. inhibition, % at 12.5 µM. 60% of 6,200 active. AID 488918, 2010;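 active = mean inhibition above about 50%, limit read from the data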;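 also: plate controls were enzyme with DMSO for no effect and wells without caspase-3 for full effect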
# Target sequence (P42574 28-227 limits assumed): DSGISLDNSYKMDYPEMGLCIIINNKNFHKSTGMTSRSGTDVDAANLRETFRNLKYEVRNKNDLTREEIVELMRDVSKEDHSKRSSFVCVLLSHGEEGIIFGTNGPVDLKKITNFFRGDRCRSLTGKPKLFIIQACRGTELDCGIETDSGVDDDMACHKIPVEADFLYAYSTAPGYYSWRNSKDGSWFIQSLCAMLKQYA
# Luc interf: interferes with luciferase luminescence in SENP counter-screen; shares compounds with SENP7 block; Pre-incubated SENP8/Z-RLRGG-aminoluciferin, luciferase luminescence interference; inhibition, % at 12.5 µM; 39% of 6,200 active; AID 488919;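 active = mean inhibition above about 50% when retested at one dose, limit read from the data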;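 also: plate controls were DMSO wells with completed reaction for no effect and substrate without enzyme for full effect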
# An asterisk follows results filed as active; i = inactive; . = no result given. Most compounds without a hit are left out; they make up all but 2.6% or so of the library.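 The calls were made as follows, unless noted: active = mean inhibition above about 50% in the one-dose retest (limit read from the data); inactive = the rest.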
SMILES,SENP1 FRET inh,SENP8 block-1,SENP8 block-2,Platelet DG rel,SENP7 block,SENP6 inh,SENP8 confirm,SENP6 confirm,SENP7 confirm,Casp3 select,Luc interf
CCCc1cc(=O)[nH]c(SCC(=O)c2ccc3c(c2)NC(=O)CO3)n1,3,8,0,3,6,98*,-15,-10,-12,-4,-9
Cc1ccc(C(=O)Nc2ccc3c(c2)OCO3)cc1,-1,21,50,9,3,69*,68*,68*,90*,83*,20
CN=C1S/C(=C\c2ccc(O)c(Br)c2)C(=O)N1C,-68,-10,97*,38,100*,97*,99*,100*,102*,98*,80*
CC1=NN(c2ccc(Br)cc2)C(=O)/C1=C/c1cccs1,0,43*,1,22,70*,75*,-28,-14,-7,-10,-9
Cc1ccccc1Nc1nc2ccccc2s1,2,10,68*,-2,72*,0,84*,84*,95*,69*,71*
O=C(N=c1nc2ccccn2s1)c1ccccc1,3,-6,59*,47,96*,94*,54*,59*,66*,54*,26
COc1cc(NC(=O)c2ccccc2-n2cnnn2)cc(OC)c1,2,17,6,1,-3,-1,.,.,.,.,.
CN(CC(=O)Nc1ccc(Cl)c(C(F)(F)F)c1)C(=O)C1CSC2(C)CCC(=O)N12 (stereo not given),2,9,-10,0,-10,-4,.,.,.,.,.
C(=NN=C1c2ccccc2-c2ccccc21)c1c[nH]c2ccccc12,-1,38,.,.,.,.,.,.,.,.,.
O=C(Nc1cccs1)Nc1ccc(F)cc1F,3,10,-8,-14,18,11,.,.,.,.,.
COC(=O)c1ccc(NC(=O)c2ccccc2C(=O)Nc2ccc(C(=O)OC)cc2)cc1,2,18,-3,0,2,-7,.,.,.,.,.
CCCc1noc(-c2ccc(-c3ccccc3)cc2)n1,1,16,50*,6,68*,41,26,40,55*,50*,30
O=C1NC(=S)S/C1=C/c1ccc(OC(=O)c2ccco2)cc1,25,27,46,-7,29,76*,21,32,9,26,10
Cc1ccc(C(=O)C2C(=O)C3CCC2C3)cc1 (stereo not given),0,13,.,.,.,.,.,.,.,.,.
Cc1ccc(C(=O)CC(c2cccs2)S(=O)(=O)c2ccc(C)cc2)cc1 (stereo not given),1,30,-4,-13,63*,62*,7,8,-4,4,4
COC1CCCN(Cc2c(C(=O)N3CCN(C4CCCCC4)CC3)nc3ccccn23)C1 (stereo not given),-30,-292,0,-32,1,-4,.,.,.,.,.
O=C(O)CCCC(=O)Nc1ccc(OCc2nc3ccccc3s2)cc1,1,9,-18,-2,-10,0,.,.,.,.,.
CC1(Oc2cccc(F)c2)CCN(Cc2ccc(-c3ccccn3)cc2)C1 (stereo not given),-3,17,.,.,.,.,.,.,.,.,.
O=C(CSc1nccc(=O)[nH]1)NC1CCCC1,1,12,12,11,-4,14,.,.,.,.,.
COc1ccc(/C=C/C(=O)Nc2cc(S(=O)(=O)N3CCOCC3)ccc2C)cc1OC,2,-460,-2,3,0,-14,.,.,.,.,.
CCCCCN1C=CC(=C2C(=O)c3ccccc3C2=O)C=C1,28,24,96*,42,97*,96*,94*,96*,100*,96*,46
N#Cc1cn(OCc2ccccc2)c(=O)[nH]c1=O,1,12,-1,10,1,4,.,.,.,.,.
CCC1(c2ccccc2)ON(c2c(Br)cccc2Br)C1=O (stereo not given),1,18,-3,.,4,14,.,.,.,.,.
O=C(CCS(=O)(=O)Cc1ccccc1)Nc1ncc([N+](=O)[O-])s1,-12,7,84*,4,83*,88*,-1,83*,97*,71*,82*
COc1ccc2nc(NC(=O)Nc3ccccc3OC)sc2c1,-1,8,44,5,93*,81*,-8,-7,7,64*,-3
SMILES,SENP1 FRET inh,SENP8 block-1,SENP8 block-2,Platelet DG rel,SENP7 block,SENP6 inh,SENP8 confirm,SENP6 confirm,SENP7 confirm,Casp3 select,Luc interf
CCCC(=O)Nc1cccc(-c2nc3cc(C)c(C)cc3o2)c1,-3,-398,23,.,91*,35,25,23,28,37,54*
O=C(O)c1ccc(/C=C/C(=O)c2ccc3c(c2)OCCCO3)cc1,0,14,21,19,43,60*,70*,57*,74*,2,78*
O=C1c2ccccc2C(=O)c2c1ccc(O)c2O,-2,29,.,.,.,.,.,.,.,.,.
CC(=O)N(C)c1ccc(C=C2C=Cc3ccccc32)cc1,1,25,.,.,.,.,.,.,.,.,.
O=C(Nc1nc2ccccc2s1)c1ccccc1[N+](=O)[O-],0,4,1,6,-20,20,.,.,.,.,.
O=C(Nc1ccc2c(c1)OCCO2)c1cc2ccccc2o1,1,0,61*,11,78*,81*,2,84*,97*,80*,79*
O=C1C(c2ccccc2)=[N+]([O-])c2ccccc21,3,i,23,7,45,64*,55*,69*,75*,61*,27
Cc1ccc(Nc2ccccc2)cc1,2,18,-5,-6,3,-19,.,.,.,.,.
CCc1ccc(C2NC(=O)c3ccccc3O2)cc1 (stereo not given),-1,11,3,0,3,-12,.,.,.,.,.

# Screens deposited in PubChem BioAssay by several laboratories.
